Consider three molecules from the M2OR odorant receptor database.

Holding throughout (settings): stereoisomer not certain
One assay addresses T1, UniProt Q8VGC6.
T1 sequence (whole entry): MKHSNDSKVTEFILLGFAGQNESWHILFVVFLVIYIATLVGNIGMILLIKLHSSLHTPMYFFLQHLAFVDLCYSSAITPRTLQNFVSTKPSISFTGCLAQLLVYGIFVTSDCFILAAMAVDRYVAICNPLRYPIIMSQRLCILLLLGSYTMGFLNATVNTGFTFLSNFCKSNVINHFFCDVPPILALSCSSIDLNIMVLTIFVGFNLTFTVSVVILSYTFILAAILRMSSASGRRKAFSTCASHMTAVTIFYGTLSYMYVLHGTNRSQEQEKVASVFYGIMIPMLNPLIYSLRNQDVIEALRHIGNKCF
The gist of the method: (§1)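 Assay methods differ from source to source, frequently being transient luciferase assays in mammalian cell lines. For each receptor–molecule pair, the label responsive (active) applies when the original authors judged the measured signal statistically different from baseline, and non-responsive (inactive) applies otherwise.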

In the next assay the target is T2, UniProt Q8VGJ3.
T2 sequence (whole entry): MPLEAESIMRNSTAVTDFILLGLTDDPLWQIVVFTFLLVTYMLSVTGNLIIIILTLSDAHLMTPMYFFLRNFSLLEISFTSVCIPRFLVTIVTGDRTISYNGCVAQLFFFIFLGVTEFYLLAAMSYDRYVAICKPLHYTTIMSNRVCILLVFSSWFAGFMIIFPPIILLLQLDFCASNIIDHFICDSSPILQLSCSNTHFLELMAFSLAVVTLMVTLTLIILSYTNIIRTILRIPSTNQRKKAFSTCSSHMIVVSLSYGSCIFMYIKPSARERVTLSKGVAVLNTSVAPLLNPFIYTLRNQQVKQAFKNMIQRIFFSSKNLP
The method in brief: as §1

A further assay has as its target T3, UniProt Q8VGL0.
T3 sequence (whole entry): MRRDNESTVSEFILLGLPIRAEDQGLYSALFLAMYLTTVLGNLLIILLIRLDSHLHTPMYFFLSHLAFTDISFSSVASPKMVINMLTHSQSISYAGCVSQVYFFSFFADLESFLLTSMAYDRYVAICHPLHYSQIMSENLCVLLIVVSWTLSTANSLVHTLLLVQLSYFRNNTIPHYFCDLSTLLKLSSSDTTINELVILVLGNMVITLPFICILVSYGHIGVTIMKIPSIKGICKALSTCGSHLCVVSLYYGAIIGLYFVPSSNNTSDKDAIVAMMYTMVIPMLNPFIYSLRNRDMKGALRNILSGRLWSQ
The gist of the method:
as §1

The target of a further assay is T4, UniProt Q8VGU3.
T4 sequence (whole entry): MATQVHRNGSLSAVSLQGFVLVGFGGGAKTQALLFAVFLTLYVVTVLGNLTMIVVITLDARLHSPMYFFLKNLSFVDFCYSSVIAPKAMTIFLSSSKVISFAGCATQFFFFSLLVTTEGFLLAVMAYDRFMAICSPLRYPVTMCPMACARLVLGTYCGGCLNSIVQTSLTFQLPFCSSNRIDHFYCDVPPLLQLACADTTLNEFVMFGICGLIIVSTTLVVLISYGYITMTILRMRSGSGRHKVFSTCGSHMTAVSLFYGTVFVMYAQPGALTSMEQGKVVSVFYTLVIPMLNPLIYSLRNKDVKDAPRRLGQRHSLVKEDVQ
The method in brief: as §1

Another assay concerns the target T5, UniProt Q8VGV7.
T5 sequence (whole entry): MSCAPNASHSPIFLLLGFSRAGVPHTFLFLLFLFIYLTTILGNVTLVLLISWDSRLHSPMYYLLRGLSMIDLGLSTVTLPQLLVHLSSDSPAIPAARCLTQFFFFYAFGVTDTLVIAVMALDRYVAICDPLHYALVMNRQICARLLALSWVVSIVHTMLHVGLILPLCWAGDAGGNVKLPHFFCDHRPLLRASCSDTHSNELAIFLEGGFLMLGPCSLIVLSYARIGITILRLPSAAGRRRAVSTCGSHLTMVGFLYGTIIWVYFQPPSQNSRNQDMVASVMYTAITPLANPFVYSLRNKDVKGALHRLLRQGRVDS
The gist of the method:
as §1

In another assay the target is T6, UniProt Q8VGX3.
T6 sequence (whole entry): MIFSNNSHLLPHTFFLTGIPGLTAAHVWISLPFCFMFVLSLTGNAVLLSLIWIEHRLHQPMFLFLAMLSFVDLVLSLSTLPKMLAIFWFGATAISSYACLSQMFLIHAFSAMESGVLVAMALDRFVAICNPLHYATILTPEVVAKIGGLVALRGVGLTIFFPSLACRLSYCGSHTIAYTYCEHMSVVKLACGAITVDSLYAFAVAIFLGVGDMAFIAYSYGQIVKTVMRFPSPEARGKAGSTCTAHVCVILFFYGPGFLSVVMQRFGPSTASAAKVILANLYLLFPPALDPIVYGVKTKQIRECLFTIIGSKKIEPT
The method in brief:
as §1

The target in the next assay is T7, UniProt Q8VGX5.
T7 sequence (whole entry): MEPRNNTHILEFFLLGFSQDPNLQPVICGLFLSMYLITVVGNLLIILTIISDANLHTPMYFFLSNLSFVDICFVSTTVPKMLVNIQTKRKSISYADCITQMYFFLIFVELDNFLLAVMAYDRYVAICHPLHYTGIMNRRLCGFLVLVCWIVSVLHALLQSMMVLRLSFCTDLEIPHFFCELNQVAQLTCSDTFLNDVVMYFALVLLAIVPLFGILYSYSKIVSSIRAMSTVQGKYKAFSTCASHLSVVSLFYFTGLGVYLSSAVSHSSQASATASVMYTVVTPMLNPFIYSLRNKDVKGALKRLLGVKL
The method in brief:
as §1

Another assay has as its target T8, UniProt Q8VGD7.
T8 sequence (whole entry): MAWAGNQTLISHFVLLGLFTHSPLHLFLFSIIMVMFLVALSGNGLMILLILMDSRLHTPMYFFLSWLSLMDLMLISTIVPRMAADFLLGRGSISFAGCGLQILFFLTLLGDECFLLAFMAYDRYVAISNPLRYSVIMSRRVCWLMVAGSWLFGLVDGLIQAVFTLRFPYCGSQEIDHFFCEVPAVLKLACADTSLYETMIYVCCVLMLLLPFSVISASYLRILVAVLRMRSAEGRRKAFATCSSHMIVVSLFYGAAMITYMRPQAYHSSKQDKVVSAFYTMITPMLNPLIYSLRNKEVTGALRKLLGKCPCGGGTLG
The gist of the method:
as §1

The target in the next assay is T9, UniProt Q8VGH1.
T9 sequence (whole entry): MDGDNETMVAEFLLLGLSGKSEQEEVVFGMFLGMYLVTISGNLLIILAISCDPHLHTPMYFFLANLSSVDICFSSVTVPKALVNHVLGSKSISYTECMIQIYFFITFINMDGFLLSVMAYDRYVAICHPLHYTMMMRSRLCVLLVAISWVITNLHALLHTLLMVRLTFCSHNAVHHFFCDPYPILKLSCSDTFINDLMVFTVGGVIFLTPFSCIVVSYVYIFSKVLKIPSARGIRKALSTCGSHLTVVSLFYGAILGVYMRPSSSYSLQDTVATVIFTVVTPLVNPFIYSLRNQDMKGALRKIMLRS
The gist of the method: as §1

The next assay addresses T10, UniProt Q8VGJ1.
T10 sequence (whole entry): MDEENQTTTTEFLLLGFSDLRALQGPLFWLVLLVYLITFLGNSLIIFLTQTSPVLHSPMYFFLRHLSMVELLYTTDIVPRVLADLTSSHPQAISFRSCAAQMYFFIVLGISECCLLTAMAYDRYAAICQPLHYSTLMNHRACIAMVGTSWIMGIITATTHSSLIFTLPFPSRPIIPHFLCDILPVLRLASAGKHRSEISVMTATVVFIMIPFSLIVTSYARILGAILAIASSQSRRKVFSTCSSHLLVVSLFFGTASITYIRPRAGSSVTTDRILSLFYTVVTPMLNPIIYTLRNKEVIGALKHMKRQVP
The method in brief: as §1

A further assay deals with T11, UniProt Q8VGJ5.
T11 sequence (whole entry): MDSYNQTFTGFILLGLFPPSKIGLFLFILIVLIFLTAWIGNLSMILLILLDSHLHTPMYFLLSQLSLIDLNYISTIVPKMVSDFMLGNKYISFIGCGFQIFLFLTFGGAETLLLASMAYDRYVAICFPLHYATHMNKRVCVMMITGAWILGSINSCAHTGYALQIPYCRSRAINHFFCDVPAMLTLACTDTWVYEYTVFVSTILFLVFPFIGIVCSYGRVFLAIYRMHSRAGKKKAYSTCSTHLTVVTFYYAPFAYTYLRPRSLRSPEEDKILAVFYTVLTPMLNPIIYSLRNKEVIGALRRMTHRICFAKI
The gist of the method: as §1

For a further assay, the target named is T12, UniProt Q8VGL7.
T12 sequence (whole entry): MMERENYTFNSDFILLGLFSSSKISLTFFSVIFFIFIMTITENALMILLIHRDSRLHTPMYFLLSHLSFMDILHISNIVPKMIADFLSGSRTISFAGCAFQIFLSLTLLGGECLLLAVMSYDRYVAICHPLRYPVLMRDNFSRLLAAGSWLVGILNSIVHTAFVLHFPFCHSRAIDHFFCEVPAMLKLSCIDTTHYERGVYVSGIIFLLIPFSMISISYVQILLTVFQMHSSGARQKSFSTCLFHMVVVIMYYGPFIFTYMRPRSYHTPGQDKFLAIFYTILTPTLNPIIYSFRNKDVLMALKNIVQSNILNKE
The gist of the method:
as §1

The next assay concerns the target T13, UniProt Q8VGM2.
T13 sequence (whole entry): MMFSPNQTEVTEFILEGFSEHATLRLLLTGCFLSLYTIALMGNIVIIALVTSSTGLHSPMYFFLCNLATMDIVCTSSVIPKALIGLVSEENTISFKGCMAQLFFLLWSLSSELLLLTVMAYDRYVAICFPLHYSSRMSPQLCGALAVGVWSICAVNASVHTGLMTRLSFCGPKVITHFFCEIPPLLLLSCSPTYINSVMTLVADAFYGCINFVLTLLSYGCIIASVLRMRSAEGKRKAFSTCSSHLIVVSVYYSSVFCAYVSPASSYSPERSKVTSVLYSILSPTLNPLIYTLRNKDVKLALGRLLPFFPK
The gist of the method:
as §1

The target of another assay is T14, UniProt Q8VGP6.
T14 sequence (whole entry): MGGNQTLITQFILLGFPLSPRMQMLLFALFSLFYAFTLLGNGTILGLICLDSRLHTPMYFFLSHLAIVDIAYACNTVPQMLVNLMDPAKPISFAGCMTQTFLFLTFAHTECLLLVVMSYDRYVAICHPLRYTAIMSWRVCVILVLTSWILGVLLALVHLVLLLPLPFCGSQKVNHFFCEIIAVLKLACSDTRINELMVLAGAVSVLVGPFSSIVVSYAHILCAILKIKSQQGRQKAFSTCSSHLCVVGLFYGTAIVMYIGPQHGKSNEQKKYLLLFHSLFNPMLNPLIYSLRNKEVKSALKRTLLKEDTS
The gist of the method:
as §1

For a further assay, the target named is T15, UniProt Q8VGQ3.
T15 sequence (whole entry): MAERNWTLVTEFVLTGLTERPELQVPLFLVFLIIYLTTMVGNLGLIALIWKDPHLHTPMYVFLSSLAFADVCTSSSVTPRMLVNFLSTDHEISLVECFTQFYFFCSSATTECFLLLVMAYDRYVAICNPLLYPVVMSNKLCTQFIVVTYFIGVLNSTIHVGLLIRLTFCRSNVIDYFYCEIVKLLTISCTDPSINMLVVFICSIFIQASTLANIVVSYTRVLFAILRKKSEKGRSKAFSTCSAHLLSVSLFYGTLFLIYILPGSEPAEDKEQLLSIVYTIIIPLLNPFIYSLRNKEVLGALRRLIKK
The gist of the method:
as §1

For the next assay, the target named is T16, UniProt Q8VGT4.
T16 sequence (whole entry): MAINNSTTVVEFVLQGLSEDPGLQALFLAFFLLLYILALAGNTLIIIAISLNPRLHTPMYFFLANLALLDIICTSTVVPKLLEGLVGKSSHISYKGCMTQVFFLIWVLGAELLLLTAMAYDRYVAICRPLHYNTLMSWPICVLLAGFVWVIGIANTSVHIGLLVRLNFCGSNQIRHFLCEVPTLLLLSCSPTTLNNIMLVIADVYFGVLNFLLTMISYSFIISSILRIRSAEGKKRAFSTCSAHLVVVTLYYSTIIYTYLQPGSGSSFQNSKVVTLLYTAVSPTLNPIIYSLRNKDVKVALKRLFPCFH
The method in brief: as §1

For the next assay, the target named is T17, UniProt Q8VGV1.
T17 sequence (whole entry): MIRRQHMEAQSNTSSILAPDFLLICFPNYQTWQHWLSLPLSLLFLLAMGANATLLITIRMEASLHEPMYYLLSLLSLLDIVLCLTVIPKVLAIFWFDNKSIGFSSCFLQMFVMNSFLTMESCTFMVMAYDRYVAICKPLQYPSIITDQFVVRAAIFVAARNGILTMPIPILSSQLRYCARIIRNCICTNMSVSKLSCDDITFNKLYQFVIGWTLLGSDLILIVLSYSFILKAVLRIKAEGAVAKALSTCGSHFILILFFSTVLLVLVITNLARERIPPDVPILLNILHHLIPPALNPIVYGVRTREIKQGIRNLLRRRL
The gist of the method:
as §1

Molecules are shown by their SMILES.

As to `CCCC=O`, the “odorant receptor agonist call” value with UniProt Q8VGC6, with UniProt Q8VGJ3, in the assay with UniProt Q8VGL0, with UniProt Q8VGU3, with UniProt Q8VGV7 and in the assay with UniProt Q8VGX3 was “inactive” in each case. In the assay with UniProt Q8VGX5, the “odorant receptor agonist call” value was “active”.

For `CCCCCCCCCCO`, the “odorant receptor agonist call” value in the assay with UniProt Q8VGC6 and with UniProt Q8VGP6 was “active” each time. In addition, the “odorant receptor agonist call” value with UniProt Q8VGD7, in the assay with UniProt Q8VGH1, with UniProt Q8VGJ1, with UniProt Q8VGJ3, in the assay with UniProt Q8VGJ5 and with UniProt Q8VGL0 was “inactive” each time. The “odorant receptor agonist call” value with UniProt Q8VGL7, in the assay with UniProt Q8VGM2, with UniProt Q8VGQ3, in the assay with UniProt Q8VGT4, in the assay with UniProt Q8VGU3 and in the assay with UniProt Q8VGV1 was “inactive” in each case. Further, the “odorant receptor agonist call” value in the assay with UniProt Q8VGV7, with UniProt Q8VGX3 and with UniProt Q8VGX5 was “inactive” each time.

For the molecule `CC(C)=CCCC(C)CCO` (stereo unspecified), the “odorant receptor agonist call” value with UniProt Q8VGC6 and with UniProt Q8VGL0 was “active” in each case. The “odorant receptor agonist call” value in the assay with UniProt Q8VGD7, with UniProt Q8VGH1, with UniProt Q8VGJ1, with UniProt Q8VGJ3, with UniProt Q8VGJ5 and with UniProt Q8VGL7 was “inactive” throughout. For the same molecule, the “odorant receptor agonist call” value in the assay with UniProt Q8VGM2, with UniProt Q8VGP6, in the assay with UniProt Q8VGQ3, with UniProt Q8VGT4, in the assay with UniProt Q8VGU3 and with UniProt Q8VGV1 was “inactive” throughout. Also, the “odorant receptor agonist call” value with UniProt Q8VGV7, with UniProt Q8VGX3 and with UniProt Q8VGX5 was “inactive” in each case.
